# How the values were obtained:
# [1] = biological target: T1, Leukotriene B4 receptor (Homo sapiens, UniProt Q9NPC1+Q15722); test: In vitro leukotriene B4 receptor binding potency determined by displacement of [3H]- LTB4 from human neutrophils (PMNs)
# Summary of the method: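 Intact human neutrophils from citrated venous blood (HESPAN sedimentation, Ficoll-Paque, hypotonic lysis), 3 × 10⁶ cells in HBSS with 0.5 nM [³H]LTB₄ and compound, 20 min at 0 °C. Bound label collected by filtration, filters washed with ice-cold HBSS, then scintillation-counted. Nonspecific binding taken with 300 nM LTB₄. Compound stocks 10 mM in DMSO, final DMSO 0.35%.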
# [2] = biological target: T1, Leukotriene B4 receptor; test: LTB4 receptor antagonistic activity as inhibition of LTB4-induced [Ca2+] release from human PMNs; type: functional
# Summary of the method: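 Human neutrophils from citrated venous blood (HESPAN sedimentation, centrifugal elutriation) loaded with 0.2 μM Fura-2 AM for 30 min at 37 °C, then held at 2 × 10⁶ cells/mL. Ca²⁺ and Mg²⁺ added back at 37 °C; compound given 40 s before 1 nM LTB₄; fluorescence change followed. Ki = IC50/(1 + [LTB₄]/EC50 of LTB₄). Final DMSO 0.35%.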
# [3] = system: Mus musculus; test: Inhibition of Arachidonic acid (AA)-induced ear edema was determined at dosing of 0.5 hr challenge; expressed as myeloperoxide activity (MPO) at 0.1 mg/kg; 21/15; type: functional
# [4] = system: Mus musculus; test: Inhibition of Arachidonic acid (AA)-induced ear edema was determined at dosing of 0.5 hr challenge; expressed as myeloperoxide activity (MPO) at 1 mg/kg; 24/24; type: functional
# [5] = system: Mus musculus; test: Inhibition of Arachidonic acid (AA)-induced ear edema was determined at dosing of 0.5 h challenge; expressed as myeloperoxide activity (MPO) at 3 mg/kg; 39/58; type: functional
# [6] = system: Mus musculus; test: Inhibition of Arachidonic acid (AA)-induced ear edema was determined at dosing of 17 hr challenge; expressed as myeloperoxide activity (MPO) at 10 mg/kg; 40/55; type: functional
# [7] = system: Mus musculus; test: Inhibition of Arachidonic acid (AA)-induced ear edema was determined at dosing of 17 hr challenge; expressed as myeloperoxide activity (MPO) at 3 mg/kg; 25/12; type: functional
# [8] = system: Mus musculus; test: Inhibition of Arachidonic acid (AA)-induced ear edema was determined at dosing of 17 hr challenge; expressed as myeloperoxide activity (MPO) at 10 mg/kg; 1/1; type: functional
# [9] = system: Mus musculus; test: Inhibition of Arachidonic acid (AA)-induced ear edema was determined at dosing of 17 hr challenge; expressed as myeloperoxide activity (MPO) at 10 mg/kg; 27/0; type: functional
# [10] = system: Mus musculus; test: Inhibition of Arachidonic acid (AA)-induced ear edema was determined at dosing of 0.5 h challenge; expressed as myeloperoxide activity (MPO) at 1 mg/kg; 32/38; type: functional
# [11] = system: Mus musculus; test: Inhibition of Arachidonic acid (AA)-induced ear edema was determined at dosing of 0.5 hr challenge; expressed as myeloperoxide activity (MPO) at 3 mg/kg; 45/53; type: functional
# [12] = system: Mus musculus; test: Inhibition of Arachidonic acid (AA)-induced ear edema was determined at dosing of 17 hr challenge; expressed as myeloperoxide activity (MPO) at 10 mg/kg; 59/67; type: functional
# [13] = system: Mus musculus; test: Inhibition of Arachidonic acid (AA)-induced ear edema was determined at dosing of 17 hr challenge; expressed as myeloperoxide activity (MPO) at 3 mg/kg; 44/53; type: functional
# [14] = system: Mus musculus; test: Inhibition of Arachidonic acid (AA)-induced ear edema was determined at dosing of 17 hr challenge; expressed as myeloperoxide activity (MPO) at 10 mg/kg; 46/54; type: functional
# [15] = system: Mus musculus; test: Inhibition of Arachidonic acid (AA)-induced ear edema was determined at dosing of 0.5 hr challenge; expressed as myeloperoxide activity (MPO) at 3 mg/kg; 52/58; type: functional
# [16] = system: Mus musculus; test: Inhibition of Arachidonic acid (AA)-induced ear edema was determined at dosing of 0.5 hr challenge; expressed as myeloperoxide activity (MPO) at 1 mg/kg; 26/32; type: functional
# [17] = system: Mus musculus; test: Inhibition of Arachidonic acid (AA)-induced ear edema was determined at dosing of 17 hr challenge; expressed as myeloperoxide activity (MPO) at 3 mg/kg; 34/15; type: functional
# [18] = system: Mus musculus; test: Inhibition of Arachidonic acid (AA)-induced ear edema was determined at dosing of 17 hr challenge; expressed as myeloperoxide activity (MPO) at 10 mg/kg; 0/0; type: functional
# [19] = system: Mus musculus; test: Inhibition of Arachidonic acid (AA)-induced ear edema was determined at dosing of 0.5 hr challenge; expressed as myeloperoxide activity (MPO) at 1 mg/kg; 50/67; type: functional
# [20] = system: Mus musculus; test: Inhibition of Arachidonic acid (AA)-induced ear edema was determined at dosing of 0.5 hr challenge; expressed as myeloperoxide activity (MPO) at 3 mg/kg; 56/71; type: functional
# [21] = system: Mus musculus; test: Inhibition of Arachidonic acid (AA)-induced ear edema was determined at dosing of 0.5 hr challenge; expressed as myeloperoxide activity (MPO) at 0.1 mg/kg; 41/49; type: functional
# [22] = system: Mus musculus; test: Inhibition of Arachidonic acid (AA)-induced ear edema was determined at dosing of 17 hr challenge; expressed as myeloperoxide activity (MPO) at 10 mg/kg; 27/31; type: functional
# [23] = system: Mus musculus; test: Inhibition of Arachidonic acid (AA)-induced ear edema was determined at dosing of 0.5 hr AA challenge; expressed as myeloperoxide activity (MPO) at 1 mg/kg; 14/0; type: functional
# [24] = system: Mus musculus; test: Inhibition of Arachidonic acid (AA)-induced ear edema was determined at dosing of) 17 hr challenge; expressed as myeloperoxide activity (MPO) at 10 mg/kg; 33/2; type: functional
Compound,IC50 [1],Ki [2],further results
CCN(CC)C(=O)/C=C(\C)c1ccc(Oc2ccccc2)c(OCC(=O)O)c1,2400 nM,–,–
CCN(CC)C(=O)/C=C(\C)c1ccc(OC(C)c2ccccc2)c(OCCC(=O)O)c1 (stereo not drawn),128 nM,81 nM,Punch weight/MPO activity [3]: 21; Punch weight/MPO activity [4]: <24; Punch weight/MPO activity [5]: <39; Punch weight/MPO activity [6]: <40; Punch weight/MPO activity [7]: <25
CCN(CC)C(=O)/C=C(\C)c1ccc(SCc2ccccc2)c(OCC(=O)O)c1,34 nM,26 nM,Punch weight/MPO activity [8]: 1
CCN(CC)C(=O)/C=C(\C)c1ccc(CCc2ccccc2)c(OCC(=O)O)c1,56 nM,7.7 nM,Punch weight/MPO activity [9]: 27
CCN(CC)C(=O)/C=C(\C)c1ccc(OCc2c(F)cccc2F)c(CC(=O)O)c1,87 nM,22 nM,Punch weight/MPO activity [10]: <32; Punch weight/MPO activity [11]: <45; Punch weight/MPO activity [12]: <59; Punch weight/MPO activity [13]: 44
CCN(CC)C(=O)/C=C(\C)c1ccc(OCc2c(F)cccc2F)c(OCC(=O)O)c1,56 nM,18 nM,Punch weight/MPO activity [14]: <46; Punch weight/MPO activity [15]: <52; Punch weight/MPO activity [16]: <26; Punch weight/MPO activity [17]: <34
CCN(CC)C(=O)/C=C(\C)c1ccc(OCc2c(Cl)cccc2Cl)c(OCC(=O)O)c1,31 nM,14 nM,Punch weight/MPO activity [18]: 0
CCN(CC)C(=O)/C=C(\C)c1ccc(OC(c2ccccc2)c2ccccc2)c(OCC(=O)O)c1,64 nM,5.2 nM,Punch weight/MPO activity [23]: 14
CCN(CC)C(=O)/C=C(\C)c1cc(OCC(=O)O)cc(OC(C)c2ccccc2)c1 (stereo not drawn),84 nM,11.2 nM,–
CCN(CC)C(=O)/C=C(\C)c1ccc(OCc2ccccc2Cl)c(OCC(=O)O)c1,67 nM,16 nM,Punch weight/MPO activity [24]: <33

# Now from value to compound, other results behind:
IC50 [1],Ki [2],Compound,further results
4300 nM,–,CCN(CC)C(=O)CC(C)c1ccc(OC(C)c2ccccc2)cc1 (stereo not drawn),–
884 nM,–,CCN(CC)C(=O)/C=C(\C)c1ccc(OC(C)c2ccccc2)c(C(=O)O)c1 (stereo not drawn),–
50 nM,9.1 nM,CCN(CC)C(=O)/C=C(\C)c1ccc(OC(C)c2ccccc2)c(OCC(=O)O)c1 (stereo not drawn),Punch weight/MPO activity [19]: <50; Punch weight/MPO activity [20]: <56; Punch weight/MPO activity [21]: <41; Punch weight/MPO activity [22]: <27
420 nM,–,CCN(CC)C(=O)/C=C(\C)c1ccc(OC(C)c2ccccc2)c(O)c1 (stereo not drawn),–
5800 nM,–,C/C(=C\C(=O)N1CCCCC1)c1ccc(OC(C)c2ccccc2)cc1 (stereo not drawn),–
1400 nM,–,CCCN(CCC)C(=O)/C=C(\C)c1ccc(OC(C)c2ccccc2)cc1 (stereo not drawn),–

# Source: ChEMBL document CHEMBL1132199, “Carboxy-substituted cinnamides: a novel series of potent, orally active LTB4 receptor antagonists” (J Med Chem, 1999)
